APJ agonist = activates the human apelin receptor APJ; P35414; CHO-K1 APJ PathHunter beta-arrestin, luminescence; 0% DMSO wells, 100% apelin; hit rate 0.11% among 330,000; activation, % at 20 µM;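 active = activation more than six SD over the plate average, tested at 20 µM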;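 note: 0% = DMSO alone and 100% = apelin-13 at 10 nM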
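assay system = CHO-K1 APJ beta-arrestin complementation cell line | input = cell density 1000 per well | dosing = compound 20 µM once, DMSO 1% | timing = compound 90 min 25 °C, reagent 1 h | measured by = luminescence from split beta-galactosidase complementation, Galacton Star/Emerald II substrate | read-out basis = APJ agonist activity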
APJ antagonist = antagonists of human APJ apelin receptor; CHO-K1 APJ beta-arrestin complementation, luminescence; hit rate 0.32% among 330,000; AID 2521; inhibition, % at 20 µM;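 active = inhibition above about 40% at 20 µM, limit read from the data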;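 note: cells challenged with 10 nM apelin-13 agonist together with compound; plate controls were apelin-13 plus DMSO wells for no effect and DMSO wells lacking apelin-13 for full effect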
CCR6 antagonist = blocks CCL20-driven beta-arrestin recruitment at human CCR6; AID 493098; hit rate 0.49% among 340,000; P51684; CHO-K1 CCR6 PathHunter beta-arrestin, luminescence, CCL20-stimulated; inhibition, % at 20 µM;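 active = compounds whose inhibition of the agonist-driven luminescence signal at 20 µM reaches about 50%, limit read from the data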;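 note: cells stimulated with CCL20 at 14 nM final; plate controls were DMSO with CCL20 for no effect and DMSO without agonist for full effect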
Target sequence (P51684 whole entry, looked up): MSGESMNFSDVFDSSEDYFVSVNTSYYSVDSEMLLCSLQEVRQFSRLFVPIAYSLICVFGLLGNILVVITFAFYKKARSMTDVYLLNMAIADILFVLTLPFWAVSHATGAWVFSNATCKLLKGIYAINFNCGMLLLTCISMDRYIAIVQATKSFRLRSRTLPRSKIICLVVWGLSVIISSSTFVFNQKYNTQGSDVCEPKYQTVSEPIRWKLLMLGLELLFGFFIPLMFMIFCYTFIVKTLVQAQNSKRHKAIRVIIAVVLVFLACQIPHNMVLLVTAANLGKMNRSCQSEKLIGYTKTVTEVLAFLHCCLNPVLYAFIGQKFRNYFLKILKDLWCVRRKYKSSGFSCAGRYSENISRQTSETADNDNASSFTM
CXCR6 inh = blocks human CXCR6 beta-arrestin recruitment; O00574; CHO-K1 PathHunter CXCR6 beta-arrestin, luminescence; inhibition, % at 20 µM; hit rate 0.36% among 360,000; AID 602244; in the data active = inhibition above about 34%, passing the limit was not always enough;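 note: antagonist mode with CXCL16 agonist at 10 nM final; 0% = 10 nM CXCL16 with DMSO and 100% = unstimulated wells without agonist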
Beta2AR agonist = human beta-2 adrenergic receptor agonism by FAP; Am2.2-beta2AR cells, FAP receptor internalization, flow cytometry; response, % (concentration not given with the values); hit rate 0.43% among 340,000;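 active = response above a set limit, near 3 SD of response in nonfluorescent compounds, cut at about 42% in these data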
EBI2 antag = EBI2 (human) antagonism; P32249; EBI2 beta-arrestin recruitment, luminescence, 7a,25-OHC stimulated; inhibition, % at 5 µM; hit rate 0.81% among 360,000; AID 651636; in the data active = inhibition above about 38%;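 note: enzyme fragment complementation signal reports receptor beta-arrestin coupling in cells; 0% = agonist plus DMSO wells and 100% = wells without agonist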
EBI2 antag conf = EBI2 (human) antagonism, single concentration confirmation | shares compounds with EBI2 antag | EBI2 beta-arrestin luminescence, 7a,25-OHC antagonism | inhibition, % at 5 µM | hit rate 29% among 2,400;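 active = inhibition of at least 50%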
EBI2 ag = counter-screen for EBI2 antagonists: EBI2 agonist activity. shares compounds with EBI2 antag. EBI2-expressing cells, agonist mode, luminescence, 60 min; 0% vehicle, 100% 7α,25-dihydroxycholesterol control. activation, % at 5 µM. 2,400 tested, under 10 active. AID 652000;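 active = activation of at least 50%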
bGal counter = counter-screen for EBI2 antagonists: E. coli beta-galactosidase inhibition; hit rate 1% among 2,400; shares compounds with EBI2 antag; purified beta-galactosidase, luminescent Galacton Star, 15 min; AID 652176; inhibition, % at 5 µM;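 active = replicate-average signal at least 3 plate SD below neutral wells, shown as high inhibition, flagging enzyme-inhibiting false positives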;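 note: 0% = DMSO wells with enzyme and 100% = wells lacking enzyme; higher means stronger loss of beta-gal luminescence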
* hit, by the source's call; . = no result given. An excerpt weighted towards active compounds, which were near 1.8% of everything screened.

SMILES	APJ agonist	APJ antagonist	CCR6 antagonist	CXCR6 inh	Beta2AR agonist	EBI2 antag	EBI2 antag conf	EBI2 ag	bGal counter
COc1ccccc1N1CCN(S(=O)(=O)CCNC(=O)/C=C/c2ccc3c(c2)OCO3)CC1	.	.	.	2	.	78*	59*	0	8
CCOc1ccc(C(=O)C2CCN(C(=O)c3ccc([N+](=O)[O-])cc3)CC2)cc1	1	-28	-4	-13	-1	84*	53*	-1	-5
O=[N+]([O-])c1ccc(-c2cnc(SC(c3ccccc3)c3ccccc3)[nH]2)cc1	-2	-2	27	22	-5	49*	38	0	6
Cc1ccc(NC(=O)Nc2ccc3c(c2)N(C)C(=O)CS3)cc1C	6	10	-3	-20	4	17	.	.	.
Cc1ccc(CNc2nc(C)c(C(=O)N(C)C)s2)cc1	0	12	5	-5	-2	6	.	.	.
Cc1ccc(OCCNC(=O)C(=O)NCc2ccco2)cc1	-3	14	4	-7	-9	14	.	.	.
CCC(C)Sc1ccc([C@H]2N[C@@](Cc3ccccc3)(C(=O)OC)[C@H]3C(=O)N(C)C(=O)[C@@H]23)cc1 (some centres undefined)	-1	4	23	3	-4	9	.	.	.
CCOC(=O)c1c(NC(=O)C2=C(C)NC(=S)NC2c2ccc(F)cc2F)sc(C)c1C (centres undefined)	-3	-6	-4	7	-6	86*	45	-1	7
Cc1ccc(S(=O)(=O)N2C[C@]3(O)C[C@@H]4C(=O)N(c5ccccc5)C(=O)[C@@H]4C[C@]3(OC(=O)Nc3c(C)noc3C)C2)cc1	.	.	.	-2	.	-2	.	.	.
N#Cc1nc(COc2ccccc2)oc1N1CCN(Cc2ccccc2)CC1	0	8	14	7	-9	37	.	.	.
CC(c1ccccc1)N(CCC(c1ccccc1)C1CCOC(C)(C)C1)C(=O)c1ccco1 (centres undefined)	2	-14	30	4	-9	44*	10	2	8
CC(C)c1ccc(C(C)NCCS(=O)(=O)c2ccc(Br)cc2)cc1 (centres undefined)	-3	10	28	6	1	78*	61*	0	5
COC(=O)c1cc2c(ccn2-c2ccc(F)cc2)n1Cc1ccc(C#N)cc1	-3	-11	14	12	-1	41	.	.	.
O=C(Nc1ccccc1N1CCCCC1)C1CCN(C(=O)c2ccc(Cl)cc2)CC1	-8	18	12	-1	3	58*	6	2	-11
O=c1c2oc3ccccc3c2ncn1Cc1cccc(Cl)c1	-4	9	4	-4	4	48*	10	1	5
CC(NC(=O)C1CCN(C(=O)Nc2ccccc2)CC1)c1ccc(Cl)cc1 (centres undefined)	-1	3	5	-4	3	46*	32	2	2
COC(=O)C[C@H]1C=C[C@H](NC(=O)c2cccc(F)c2)[C@@H](CO)O1	.	.	.	.	.	-6	.	.	.
Cc1ccc(S(=O)(=O)NCCC(=O)NNC(=O)COc2ccc(Br)cc2)cc1C	1	0	13	2	2	63*	25	-1	-15
CC(C)(C)C1CCC(=O)N(CCOc2ccccc2)CC1 (centres undefined)	2	6	0	-1	-5	52*	17	0	-15
COc1ccc(OCC(O)CNc2ccc(Br)cc2)cc1 (centres undefined)	0	0	-3	-1	-7	76*	52*	0	-9
CCCCNC(=O)c1nc(-c2cccnc2OC)oc1-c1ccc(Cl)cc1	.	.	.	.	.	31	.	.	.
O=C(c1cc2cc(F)ccc2[nH]1)N1CCN(C(=O)c2ccco2)CC1	2	-65	-15	-8	2	67*	37	-1	4
COc1ccc(CCNC(=O)CSc2cn(Cc3cccc(C)c3)c3ccccc23)cc1OC	-7	7	30	22	17	55*	29	-1	-9
CCC(C)Sc1ccc(-c2nc3ccc(Cl)cn3c2NCc2ccccc2)cc1 (centres undefined)	1	-1	9	-3	12	44*	28	-2	-14
O=C(NCc1ccc(Cl)cc1)C1CCC(CNc2c(N3CCCCC3)c(=O)c2=O)CC1 (centres undefined)	-2	-36	-2	-2	0	50*	26	2	2
SMILES	APJ agonist	APJ antagonist	CCR6 antagonist	CXCR6 inh	Beta2AR agonist	EBI2 antag	EBI2 antag conf	EBI2 ag	bGal counter
CNC(=S)N1N=C(c2ccc(C)cc2)CC1c1ccc(Br)cc1 (centres undefined)	-2	-3	6	7	1	81*	65*	-1	-9
O=C(CN1C(=O)C2CC=CCC2C1=O)Nc1cc(C(F)(F)F)ccc1N1CCCC1 (centres undefined)	-3	27	13	4	-1	46*	20	0	5
CCN(CC)c1ccc(/C=N/NC(=O)Nc2ccccc2)cc1	-5	9	0	-5	35	40*	52*	0	-10
O=C(CCNc1ccc(F)cc1)c1cc2ccccc2o1	-1	-17	5	-1	-3	2	.	.	.
Cc1cc(C)c2c(CN3CCCCCCC3)cc(=O)oc2c1	.	.	.	3	.	-1	.	.	.
COc1ccc(/C=C/c2c(-c3ccc(OC)cc3)sc3ccc(N4CCOCC4)cc23)cc1	9	-13	1	2	6	50*	-2	-1	-11
CCC1CCC(c2nnc(-c3ccc(Br)cc3)o2)CC1 (centres undefined)	-4	-2	11	-4	-1	50*	29	0	6
CC(=O)Nc1ccc(NC(=O)c2cccc(-c3cc4ccccc4oc3=O)c2)cc1	-5	-38	-14	2	-22	9	.	.	.
COc1cccc(C(=O)Oc2cc3c4c(c2)C(C)=CC(C)(C)N4C(=O)C3=O)c1	-4	-7	38	22	15	2	.	.	.
CN(Cc1ccccc1)C(=O)CC(=O)N(C)Cc1ccccc1	2	2	12	0	-2	-4	.	.	.
COc1cc(C(=O)N2CCN(C(=O)COc3ccc4ccccc4c3)CC2)cc(OC)c1OC	-3	25	3	-7	-1	71*	50*	0	6
COc1cc(S(=O)(=O)NC2CCCC2)ccc1-n1cnnn1	1	-1	19	-10	-2	-7	.	.	.
COc1ccc(-n2nnc3c(=O)n(CC(=O)N4CCCc5ccccc54)cnc32)cc1	3	20	16	2	8	0	.	.	.
COC(=O)[C@@]1(Cc2ccc(OC)cc2)[C@H]2c3cc(C(=O)N4CCCC4)n(CCc4ccc(OC)c(Br)c4)c3C[C@H]2CN1C(=O)c1ccccc1	.	.	.	15	.	44*	5	-1	-13
COc1ccc(C=NN=C2c3ccccc3-c3ccccc32)cc1O	.	.	8	4	-16	26	.	.	.
C[C@H](CO)N1C[C@H](C)[C@@H](CN(C)C(=O)c2cc(-c3ccccc3)on2)OCc2cn(nn2)CCCC1=O	.	.	.	-1	.	0	.	.	.
